Laboratory results published in ChEMBL document CHEMBL1159064 (J Med Chem, 2010).
Activity calls are given as the source filed them. The rule behind the calls is not given here.

How the values were obtained:
[1] = target: T1, 5-hydroxytryptamine receptor 1A (Homo sapiens, UniProt P08908); test: […] activity at 5HT1A receptor expressed in CHO cells assessed as inhibition of 5-HT-stimulated [35S]GTPgamma binding; format: functional, cell-based
T1 sequence (P08908 whole entry): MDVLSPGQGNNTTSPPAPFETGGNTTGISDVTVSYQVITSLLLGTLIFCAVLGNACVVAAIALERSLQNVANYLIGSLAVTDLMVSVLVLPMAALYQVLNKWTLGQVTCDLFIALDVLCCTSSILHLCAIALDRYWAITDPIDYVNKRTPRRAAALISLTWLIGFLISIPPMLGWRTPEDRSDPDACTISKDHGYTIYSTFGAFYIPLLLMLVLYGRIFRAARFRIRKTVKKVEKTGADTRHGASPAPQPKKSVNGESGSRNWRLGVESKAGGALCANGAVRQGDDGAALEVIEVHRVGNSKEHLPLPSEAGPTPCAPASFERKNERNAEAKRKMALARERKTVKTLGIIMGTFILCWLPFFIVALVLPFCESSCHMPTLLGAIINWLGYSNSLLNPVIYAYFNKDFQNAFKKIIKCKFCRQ

[2] = target: T2, 5-hydroxytryptamine receptor 1A (Homo sapiens) (UniProt P08908); test: Antagonist activity at 5HT1A receptor expressed in CHO cells assessed as inhibition of 5-HT-stimulated [35S]GTPgamma binding relative to control; format: functional, cell-based
T2 sequence (whole entry): T1 sequence (P08908 whole entry)

[3] = target: T1, 5-hydroxytryptamine receptor 1A; test: Displacement of [3H]8-OH-DPAT from 5HT1A receptor expressed in CHO cells by liquid scintillation counting; format: cell-based
Outline: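 Binding buffer 50 mM Tris, 4 mM MgCl2, pH 7.4. Nonspecific binding defined with 10 μM of a selective 5-HT1A antagonist. GF/B filtration with cold Tris/EDTA wash, scintillation counting. IC50/Ki by sigmoidal nonlinear regression. Mean of 5-6 experiments.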

[4] = system: Rattus norvegicus; test: Anxiolytic effect in Sprague-Dawley rat assessed as increase in time spent at open arm at 3 mg/kg, ip pretreated for 1 hr by elevated plus maze test; format: functional, organism-based; design: dose 3 mg/kg
Outline: (§1)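 Male rats, 250-300 g, given saline or test compound ip (1.0 or 3.0 mg/kg) 1 h before the maze. Two open and two closed arms (40 cm walls), 50 × 10 cm arms, raised 50 cm. Rat placed on centre facing a closed arm and allowed 5 min to explore. Video tracking recorded open-arm entries and time. Mean ± SE, n = 7-9; comparison to the saline group.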

[5] = system: Rattus norvegicus; test: Anxiolytic effect in Sprague-Dawley rat assessed as increase in number of entries at open arm at 3 mg/kg, ip pretreated for 1 hr by elevated plus maze test; format: functional, organism-based; design: dose 3 mg/kg; outline: as §1
[6] = system: Rattus norvegicus; test: Increase in ventral tegmental area dopaminergic neuron bursting level in D2-like receptor antagonist raclopride-pretreated Sprague-Dawley rat at 1 mg/kg, iv in presence of 5HT1A receptor antagonist WAY-100635 administered post compound dose; format: functional, organism-based; design: dose 1 mg/kg
[7] = system: Rattus norvegicus; test: Increase in ventral tegmental area dopaminergic neuron bursting level in D2-like receptor antagonist raclopride-pretreated Sprague-Dawley rat at 1 mg/kg, iv in pretreated with 5HT1A receptor antagonist WAY-100635; format: functional, organism-based; design: dose 1 mg/kg
[8] = target: T2, 5-hydroxytryptamine receptor 1A (Homo sapiens); test: Agonist activity at 5HT1A receptor expressed in CHO cells assessed as stimulation of [35S]GTPgamma binding relative to control; format: functional, cell-based
[9] = system: Rattus norvegicus; test: Increase in ventral tegmental area dopaminergic neuron firing rate in D2-like receptor antagonist raclopride-pretreated Sprague-Dawley rat at 1 mg/kg, iv in pretreated with 5HT1A receptor antagonist WAY-100635; format: functional, organism-based; design: dose 1 mg/kg
[10] = target: D(1A) dopamine receptor (Homo sapiens, UniProt P21728); test: Displacement of [3H]SCH23390 from dopamine D1 receptor expressed in HEK293 cells by liquid scintillation counting; format: cell-based
Outline: (§2)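 Membranes from stably transfected HEK293 cells (15 μg/tube) expressing D1 (radioligand [3H]SCH23390) or D2 (radioligand [3H]spiperone), 0.7 nM radioligand, compound 1 nM–100 μM, duplicate tubes, 50 min at 30 °C. Buffer 50 mM Tris, 4 mM MgCl2, pH 7.4. Nonspecific binding with 10 μM SCH23390 (D1) or spiperone (D2). GF/B filtration, scintillation counting. Ki by sigmoidal nonlinear regression.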

[11] = system: Rattus norvegicus; test: Increase in ventral tegmental area dopaminergic neuron bursting level in D2-like receptor antagonist raclopride-pretreated Sprague-Dawley rat at 1 mg/kg, iv relative to untreated control; format: functional, organism-based; design: dose 1 mg/kg
[12] = target: T1, 5-hydroxytryptamine receptor 1A; test: Agonist activity at 5HT1A receptor expressed in CHO cells assessed as stimulation of [35S]GTPgamma binding; format: functional, cell-based
[13] = target: D(2) dopamine receptor (Homo sapiens, UniProt P14416); test: Displacement of [3H]spiperone from dopamine D2 receptor expressed in HEK293 cells by liquid scintillation counting; format: cell-based; outline: as §2
[14] = system: Rattus norvegicus; test: Increase in ventral tegmental area dopaminergic neuron firing rate in D2-like receptor antagonist raclopride-pretreated Sprague-Dawley rat at 1 mg/kg, iv in presence of 5HT1A receptor antagonist WAY-100635 administered post compound dose; format: functional, organism-based; design: dose 1 mg/kg
[15] = system: Rattus norvegicus; test: Anxiolytic effect in Sprague-Dawley rat assessed as increase in number of entries at open arm at 1 mg/kg, ip pretreated for 1 hr by elevated plus maze test; format: functional, organism-based; design: dose 1 mg/kg; outline: as §1
[16] = system: Rattus norvegicus; test: Anxiolytic effect in Sprague-Dawley rat assessed as increase in time spent at open arm at 1 mg/kg, ip pretreated for 1 hr by elevated plus maze test; format: functional, organism-based; design: dose 1 mg/kg; outline: as §1

Chain of D(1A) dopamine receptor (P21728 whole entry): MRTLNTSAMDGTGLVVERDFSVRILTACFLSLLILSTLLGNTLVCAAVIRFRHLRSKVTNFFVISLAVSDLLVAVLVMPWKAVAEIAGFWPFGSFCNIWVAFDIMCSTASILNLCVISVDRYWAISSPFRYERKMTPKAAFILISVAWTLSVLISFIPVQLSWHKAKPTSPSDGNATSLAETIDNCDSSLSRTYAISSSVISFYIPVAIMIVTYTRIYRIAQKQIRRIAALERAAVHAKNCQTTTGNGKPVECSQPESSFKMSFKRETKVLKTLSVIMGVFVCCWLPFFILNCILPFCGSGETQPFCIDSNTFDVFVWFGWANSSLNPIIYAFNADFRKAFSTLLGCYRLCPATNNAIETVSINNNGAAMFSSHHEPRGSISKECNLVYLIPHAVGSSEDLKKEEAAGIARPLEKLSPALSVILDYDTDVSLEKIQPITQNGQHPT
Chain of D(2) dopamine receptor (P14416 whole entry): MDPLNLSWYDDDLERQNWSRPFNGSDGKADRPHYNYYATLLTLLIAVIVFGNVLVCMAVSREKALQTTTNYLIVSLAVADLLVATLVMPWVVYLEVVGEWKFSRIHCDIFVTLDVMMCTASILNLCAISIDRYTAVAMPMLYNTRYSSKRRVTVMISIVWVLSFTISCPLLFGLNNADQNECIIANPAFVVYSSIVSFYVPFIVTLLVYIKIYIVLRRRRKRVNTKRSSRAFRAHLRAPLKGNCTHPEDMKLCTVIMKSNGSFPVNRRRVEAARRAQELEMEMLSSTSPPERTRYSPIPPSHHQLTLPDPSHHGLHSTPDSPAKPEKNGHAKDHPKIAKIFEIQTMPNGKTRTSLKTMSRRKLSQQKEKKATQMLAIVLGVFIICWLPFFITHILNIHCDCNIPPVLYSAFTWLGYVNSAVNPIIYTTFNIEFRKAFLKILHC

NCCc1c[nH]c2ccc(O)cc12 [SEROTONIN]
IC50 ([1]; cho): Not Active
Imax [2]: inactive

C[C@@H]1Cc2ccc3c(c2O1)-c1cccc2c1[C@@H](C3)N(C)CC2 (relative stereo)
Ki ([3]; read-out: Ki): 3.1 nM
Activity [4]: Active
Activity [5]: Active
Activity [6]: inactive
Activity [7]: inactive
Emax [8]: 127%
IC50 ([1]; cho): Not Active
Imax [2]: inactive
Activity [9]: inactive
Ki [10]: > 10000 nM
Activity [11]: Active
EC50 ([12]; read-out: EC50): 86 nM
Ki [13]: > 10000 nM
Activity [14]: inactive

C=CC(C)Oc1cccc2c1-c1cccc3c1[C@@H](C2)N(CCC)CC3 (mixture of isomers)
Ki ([3]; read-out: Ki): > 10000 nM

C[C@H]1Cc2ccc3c(c2O1)-c1cccc2c1[C@@H](C3)N(C)CC2 (relative stereo)
Ki ([3]; read-out: Ki): 45.3 nM
Activity [4]: inactive
Activity [15]: inactive
Activity [5]: inactive
Emax [8]: inactive
IC50 ([1]; read-out: IC50): 18 nM
Imax [2]: 100%
Ki [10]: > 10000 nM
EC50 ([12]; cho): Not Active
Ki [13]: > 10000 nM
Activity [16]: inactive

C=CCOc1cccc2c1-c1cc(OC)cc3c1[C@@H](C2)N(C)CC3
Ki ([3]; read-out: Ki): 66 nM
Ki [10]: > 10000 nM
Ki [13]: > 10000 nM

CC1Cc2ccc3c(c2O1)-c1cccc2c1[C@@H](C3)N(C)CC2 (mixture of isomers)
Ki ([3]; read-out: Ki): 6.7 nM
Emax [8]: inactive
IC50 ([1]; read-out: IC50): 323 nM
Imax [2]: 100%
Ki [10]: > 10000 nM
EC50 ([12]; cho): Not Active
Ki [13]: > 10000 nM

Cc1cc2ccc3c(c2o1)-c1cccc2c1[C@@H](C3)N(C)CC2
Ki ([3]; read-out: Ki): 29 nM
Ki [10]: > 10000 nM
Ki [13]: > 10000 nM

CCCN1CCc2cccc3c2[C@H]1Cc1ccc2c(c1-3)OC(C)(C)C2
Ki ([3]; read-out: Ki): 630 nM
Ki [10]: > 10000 nM
Ki [13]: > 10000 nM

C#CCOc1cccc2c1-c1cccc3c1[C@@H](C2)N(CCC)CC3
Ki ([3]; read-out: Ki): 55 nM
Ki [10]: > 10000 nM
Ki [13]: > 10000 nM

C=CC(C)c1ccc2c(c1O)-c1cccc3c1[C@@H](C2)N(CCC)CC3 (mixture of isomers)
Ki ([3]; read-out: Ki): > 10000 nM

C=CCc1ccc2c(c1O)-c1cc(OC)cc3c1[C@@H](C2)N(C)CC3
Ki ([3]; read-out: Ki): 144 nM
Ki [10]: > 10000 nM
Ki [13]: > 10000 nM

CCCN1CCc2cccc3c2[C@H]1Cc1cccc(O)c1-3
Ki ([3]; read-out: Ki): 45 nM
Ki [10]: > 10000 nM

C=CCOc1cccc2c1-c1cccc3c1[C@@H](C2)N(CCC)CC3
Ki ([3]; read-out: Ki): 279 nM
Ki [10]: > 10000 nM
Ki [13]: > 10000 nM

CN1CCc2cccc3c2[C@H]1Cc1cccc(O)c1-3
Ki ([3]; read-out: Ki): 49 nM
Ki [10]: 61 nM
Ki [13]: 208 nM

CCCN1CCc2cccc3c2[C@H]1Cc1ccc2c(C)c(C)oc2c1-3
Ki ([3]; read-out: Ki): 510 nM
Ki [10]: > 10000 nM
Ki [13]: > 10000 nM

CCCN1CCc2cccc3c2[C@H]1Cc1ccc2c(c1-3)OC(C)C2 (mixture of isomers)
Ki ([3]; read-out: Ki): 340 nM

COc1cc2c3c(c1)-c1c(O)cccc1C[C@H]3N(C)CC2
Ki ([3]; read-out: Ki): 258 nM
Ki [10]: 46 nM
Ki [13]: 235 nM

C=C(C)COc1cccc2c1-c1cccc3c1[C@@H](C2)N(CCC)CC3
Ki ([3]; read-out: Ki): 373 nM
Ki [10]: > 10000 nM
Ki [13]: > 10000 nM

C=CCOc1cccc2c1-c1cccc3c1[C@@H](C2)N(C)CC3
Ki ([3]; read-out: Ki): 12 nM
Emax [8]: 61%
IC50 ([1]; read-out: IC50): 323 nM
Imax [2]: 100%
Ki [10]: > 10000 nM
EC50 ([12]; read-out: EC50): 56 nM
Ki [13]: > 10000 nM

C/C=C/COc1cccc2c1-c1cccc3c1[C@@H](C2)N(CCC)CC3
Ki ([3]; read-out: Ki): 11 nM

CC1Cc2ccc3c(c2O1)-c1cc(O)cc2c1[C@@H](C3)N(C)CC2 (mixture of isomers)
Ki ([3]; read-out: Ki): 12 nM

CC#CCOc1cccc2c1-c1cccc3c1[C@@H](C2)N(CCC)CC3
Ki ([3]; read-out: Ki): 125 nM
Ki [10]: > 10000 nM
Ki [13]: > 10000 nM

CCCN1CCc2cccc3c2[C@H]1Cc1c(CC=C(C)C)ccc(O)c1-3
Ki ([3]; cho): Not Active
Ki [10]: > 10000 nM
Ki [13]: > 10000 nM

C#CCOc1cccc2c1-c1cccc3c1[C@@H](C2)N(C)CC3
Ki ([3]; read-out: Ki): 14 nM
Emax [8]: 73%
Ki [10]: > 10000 nM
EC50 ([12]; read-out: EC50): 180 nM
Ki [13]: > 10000 nM

C=CC(C)c1ccc(O)c2c1C[C@@H]1c3c(cccc3-2)CCN1CCC (mixture of isomers)
Ki ([3]; read-out: Ki): 626 nM

CCCN1CCc2cccc3c2[C@H]1Cc1cccc(OCC=C(C)C)c1-3
Ki ([3]; read-out: Ki): 149 nM
Ki [10]: > 10000 nM
Ki [13]: > 10000 nM

C=C(C)Cc1ccc2c(c1O)-c1cccc3c1[C@@H](C2)N(CCC)CC3
Ki ([3]; cho): Not Active
Ki [10]: > 10000 nM
Ki [13]: > 10000 nM

CCCN1CCc2cccc3c2[C@H]1Cc1ccc2c(c1-3)OC(C)C2C (mixture of isomers)
Ki ([3]; read-out: Ki): 90 nM

C=CCc1ccc2c(c1O)-c1cccc3c1[C@@H](C2)N(C)CC3
Ki ([3]; read-out: Ki): 135 nM
Ki [10]: > 10000 nM
Ki [13]: > 10000 nM

CCCN1CCc2cccc3c2[C@H]1Cc1ccc2cc(C)oc2c1-3
Ki ([3]; read-out: Ki): 320 nM
Ki [10]: > 10000 nM
Ki [13]: > 10000 nM

C=CCc1ccc2c(c1O)-c1cccc3c1[C@@H](C2)N(CCC)CC3
Ki ([3]; read-out: Ki): 793 nM
Ki [10]: > 10000 nM
Ki [13]: > 10000 nM
